Source: ChEMBL document CHEMBL1144579, “Synthesis and antiparasitic evaluation of bis-2,5-[4-guanidinophenyl]thiophenes” (Eur J Med Chem, 2007)
The source made the active and inactive calls. The calls are words filed in the database; no cut-off is given here.

These compounds were tested on Mus musculus (assay: Survival of Trypanosoma brucei rhodesiense STIB900 infected mouse at 5 mg/kg, ip administered for 4 days). Conditions: route intraperitoneal.
Format: functional
`CC(C)NC(=N)Nc1ccc(-c2ccc(-c3ccc(NC(=N)NC(C)C)cc3)s2)cc1` was tested, and the Survival was >34 days.

The compounds below were run on Mus musculus (assay: Survival of Trypanosoma brucei rhodesiense STIB900 infected mouse at 20 mg/kg, ip administered for 4 days). Conditions: route intraperitoneal.
Format: functional
For `CNC(=N)Nc1ccc(-c2ccc(-c3ccc(NC(=N)NC)cc3)s2)cc1`, the Survival was >40.25 days. `N=C(Nc1ccc(-c2ccc(-c3ccc(NC(=N)NC4CCCC4)cc3)s2)cc1)NC1CCCC1` was tested, and the Survival was >39.5 days. With `N=C(N)c1ccc(-c2ccc(-c3ccc(C(=N)N)cc3)o2)cc1` [FURAMIDINE] the Survival was >52.5 days. With `N=C(N)c1ccc(OCCCCCOc2ccc(C(=N)N)cc2)cc1` [PENTAMIDINE] the Survival was 40.8 days. For `N=C(N)Nc1ccc(-c2ccc(-c3ccc(NC(=N)N)cc3)s2)cc1`, the Survival was 43 days.

Each compound was assayed on Trypanosoma cruzi (assay: Antiparasitic activity against Trypanosoma cruzi Tulahuen LacZ C4). Conditions: not given.
Format: functional, organism-based
Work on `CNC(=N)Nc1ccc(-c2ccc(-c3ccc(NC(=N)NC)cc3)s2)cc1` yielded an IC50 of 30500 nM. For `N=C(Nc1ccc(-c2ccc(-c3ccc(NC(=N)NC4CCCC4)cc3)s2)cc1)NC1CCCC1`, the IC50 was 8400 nM. With `N=C(N)c1ccc(-c2ccc(-c3ccc(C(=N)N)cc3)o2)cc1` [FURAMIDINE] the IC50 was 23300 nM. `CC(C)NC(=N)Nc1ccc(-c2ccc(-c3ccc(NC(=N)NC(C)C)cc3)s2)cc1` showed an IC50 of 28200 nM. `N=C(Nc1ccc(-c2ccc(-c3ccc(NC(=N)NC4CCCCC4)cc3)s2)cc1)NC1CCCCC1` was tested, and the IC50 was 1700 nM. In the case of `N=C(Nc1ccccc1)Nc1ccc(-c2ccc(-c3ccc(NC(=N)Nc4ccccc4)cc3)s2)cc1`, the IC50 is reported as 9900 nM. `Cc1ccc(NC(=N)Nc2ccc(-c3ccc(-c4ccc(NC(=N)Nc5ccc(C)cc5)cc4)s3)cc2)cc1` gave an IC50 of 3700 nM. `N=C(N)c1ccc(OCCCCCOc2ccc(C(=N)N)cc2)cc1` [PENTAMIDINE] showed an IC50 of 5350 nM. Work on `N=C(N)Nc1ccc(-c2ccc(-c3ccc(NC(=N)N)cc3)s2)cc1` yielded an IC50 of 154000 nM.

Each compound was assayed on Trypanosoma brucei rhodesiense (assay: Antitrypanosomal activity in Trypanosoma brucei rhodesiense STIB900 infected mouse at 20 mg/kg, ip administered for 4 days). Conditions: not given.
Format: functional, organism-based
Set-up: dose 20 mg/kg
In the case of `N=C(N)c1ccc(-c2ccc(-c3ccc(C(=N)N)cc3)o2)cc1` [FURAMIDINE], the Activity is reported as “inactive”. With `N=C(N)c1ccc(OCCCCCOc2ccc(C(=N)N)cc2)cc1` [PENTAMIDINE] the Activity was “inactive”. With `N=C(N)Nc1ccc(-c2ccc(-c3ccc(NC(=N)N)cc3)s2)cc1` the Activity was “inactive”.

What follows are compounds tested on Leishmania donovani (assay: Antiparasitic activity against Leishmania donovani). Conditions: not given.
Format: functional, organism-based
`CNC(=N)Nc1ccc(-c2ccc(-c3ccc(NC(=N)NC)cc3)s2)cc1` was tested, and the IC50 was 6200 nM. Compound `N=C(Nc1ccc(-c2ccc(-c3ccc(NC(=N)NC4CCCC4)cc3)s2)cc1)NC1CCCC1` has an IC50 of 1500 nM. `N=C(N)c1ccc(-c2ccc(-c3ccc(C(=N)N)cc3)o2)cc1` [FURAMIDINE] showed an IC50 of 2800 nM. `CC(C)NC(=N)Nc1ccc(-c2ccc(-c3ccc(NC(=N)NC(C)C)cc3)s2)cc1` showed an IC50 of 11000 nM. `N=C(Nc1ccc(-c2ccc(-c3ccc(NC(=N)NC4CCCCC4)cc3)s2)cc1)NC1CCCCC1` showed an IC50 of 2500 nM. In the case of `N=C(Nc1ccccc1)Nc1ccc(-c2ccc(-c3ccc(NC(=N)Nc4ccccc4)cc3)s2)cc1`, the IC50 is reported as 35000 nM. Work on `Cc1ccc(NC(=N)Nc2ccc(-c3ccc(-c4ccc(NC(=N)Nc5ccc(C)cc5)cc4)s3)cc2)cc1` yielded an IC50 of 16000 nM. With `N=C(N)c1ccc(OCCCCCOc2ccc(C(=N)N)cc2)cc1` [PENTAMIDINE] the IC50 was 1900 nM. With `N=C(N)Nc1ccc(-c2ccc(-c3ccc(NC(=N)N)cc3)s2)cc1` the IC50 was 6700 nM.

What follows are compounds tested on Trypanosoma brucei rhodesiense (assay: Antiparasitic activity against Trypanosoma brucei rhodesiense STIB900). Conditions: not given.
Format: functional, organism-based
In short: (§1)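 In vitro IC50s against T. b. rhodesiense STIB900 and P. falciparum K1 are means of at least two independent experiments. The IC50 values averaged for each compound were within a factor of two of each other.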
Work on `CNC(=N)Nc1ccc(-c2ccc(-c3ccc(NC(=N)NC)cc3)s2)cc1` yielded an IC50 of 6.2 nM. In the case of `N=C(Nc1ccc(-c2ccc(-c3ccc(NC(=N)NC4CCCC4)cc3)s2)cc1)NC1CCCC1`, the IC50 is reported as 306 nM. Compound `CC(C)NC(=N)Nc1ccc(-c2ccc(-c3ccc(NC(=N)NC(C)C)cc3)s2)cc1` has an IC50 of 116 nM. In the case of `N=C(Nc1ccc(-c2ccc(-c3ccc(NC(=N)NC4CCCCC4)cc3)s2)cc1)NC1CCCCC1`, the IC50 is reported as 354 nM. `N=C(Nc1ccccc1)Nc1ccc(-c2ccc(-c3ccc(NC(=N)Nc4ccccc4)cc3)s2)cc1` gave an IC50 of 1900 nM. With `Cc1ccc(NC(=N)Nc2ccc(-c3ccc(-c4ccc(NC(=N)Nc5ccc(C)cc5)cc4)s3)cc2)cc1` the IC50 was 573 nM. With `N=C(N)Nc1ccc(-c2ccc(-c3ccc(NC(=N)N)cc3)s2)cc1` the IC50 was 28 nM.

What follows are compounds tested on Plasmodium falciparum (assay: Antiparasitic activity against Plasmodium falciparum K1). Conditions: not given.
Format: functional, organism-based
In short: as §1
With `CNC(=N)Nc1ccc(-c2ccc(-c3ccc(NC(=N)NC)cc3)s2)cc1` the IC50 was 23 nM. Work on `N=C(Nc1ccc(-c2ccc(-c3ccc(NC(=N)NC4CCCC4)cc3)s2)cc1)NC1CCCC1` yielded an IC50 of 134 nM. With `CC(C)NC(=N)Nc1ccc(-c2ccc(-c3ccc(NC(=N)NC(C)C)cc3)s2)cc1` the IC50 was 107 nM. `N=C(Nc1ccc(-c2ccc(-c3ccc(NC(=N)NC4CCCCC4)cc3)s2)cc1)NC1CCCCC1` showed an IC50 of 160 nM. `N=C(Nc1ccccc1)Nc1ccc(-c2ccc(-c3ccc(NC(=N)Nc4ccccc4)cc3)s2)cc1` showed an IC50 of 154 nM. `Cc1ccc(NC(=N)Nc2ccc(-c3ccc(-c4ccc(NC(=N)Nc5ccc(C)cc5)cc4)s3)cc2)cc1` gave an IC50 of 42.7 nM. For `N=C(N)Nc1ccc(-c2ccc(-c3ccc(NC(=N)N)cc3)s2)cc1`, the IC50 was 3.6 nM.

Each compound was assayed on L6 (assay: Cytotoxicity against rat L6 cells by alamar blue assay). Conditions: not given.
Format: cell-based
In the case of `CCN(CC)CCCC(C)Nc1ccnc2cc(Cl)ccc12` (centres undefined) [CHLOROQUINE], the IC50 is reported as 188000 nM. With `CNC(=N)Nc1ccc(-c2ccc(-c3ccc(NC(=N)NC)cc3)s2)cc1` the IC50 was 54300 nM. Compound `N=C(Nc1ccc(-c2ccc(-c3ccc(NC(=N)NC4CCCC4)cc3)s2)cc1)NC1CCCC1` has an IC50 of 15900 nM. Compound `CC(C)NC(=N)Nc1ccc(-c2ccc(-c3ccc(NC(=N)NC(C)C)cc3)s2)cc1` has an IC50 of 69400 nM. For `N=C(Nc1ccc(-c2ccc(-c3ccc(NC(=N)NC4CCCCC4)cc3)s2)cc1)NC1CCCCC1`, the IC50 was 4300 nM. With `N=C(Nc1ccccc1)Nc1ccc(-c2ccc(-c3ccc(NC(=N)Nc4ccccc4)cc3)s2)cc1` the IC50 was 2500 nM. For `Cc1ccc(NC(=N)Nc2ccc(-c3ccc(-c4ccc(NC(=N)Nc5ccc(C)cc5)cc4)s3)cc2)cc1`, the IC50 was 1100 nM. `N=C(N)Nc1ccc(-c2ccc(-c3ccc(NC(=N)N)cc3)s2)cc1` showed an IC50 of 100000 nM.
